A selection: hits, their analogues and other compounds. The true share with any hit is near 2.8%.
NPY2 pot ag = NPY-Y2 potentiators or agonists, primary screen, cell-based; Neuropeptide Y receptor type 2 (Homo sapiens), P49146; cells expressing NPY-Y2, potentiator/agonist read-out; activation, % at 3.6 µM; 220,000 tested, 0.45% active; AID 1359, 2008; in the data active = activation above about 27%;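 also: cells stimulated with NPY near EC25 plus isoproterenol at EC100; 0% = vehicle plus submaximal agonist and 100% = vehicle plus saturating agonist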
Target sequence (P49146 whole entry, looked up): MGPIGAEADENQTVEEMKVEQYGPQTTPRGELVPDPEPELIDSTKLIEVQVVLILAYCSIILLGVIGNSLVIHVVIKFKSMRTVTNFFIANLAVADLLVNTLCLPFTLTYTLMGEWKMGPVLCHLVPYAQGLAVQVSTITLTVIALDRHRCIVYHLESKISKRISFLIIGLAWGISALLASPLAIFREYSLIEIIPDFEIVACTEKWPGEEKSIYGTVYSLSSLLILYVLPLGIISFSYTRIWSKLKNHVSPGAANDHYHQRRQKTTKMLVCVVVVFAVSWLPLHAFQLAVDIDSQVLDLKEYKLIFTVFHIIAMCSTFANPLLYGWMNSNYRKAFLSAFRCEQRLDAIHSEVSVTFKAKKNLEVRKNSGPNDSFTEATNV
Measles CPE = compounds protecting cells from measles virus cytopathic effect, primary screen, measles RdRp inhibitor project, single point, MLSMR library, absorbance; Measles virus-infected cells, CPE protection; protection (pct of control), % at 4 µM; 140,000 tested, 1.5% active; in the data active = protection mostly above about 24%, no sharp cut-off; inactive = mostly below about 26%
NPY-Y1 antag = NPY-Y1 receptor antagonists, primary screen, cell-based. Neuropeptide Y receptor type 1 (Homo sapiens), P25929. HEK293-CNG Y1 cells, membrane potential fluorescence; NPY at EC95, then isoproterenol. inhibition, % at 3.6 µM. 200,000 tested, 1% active. AID 1040, 2008;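 active = inhibition above the campaign mean inhibition of all tested compounds plus 3 SD, cut at about 20% in these data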;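 also: 0% = DMSO wells given NPY plus isoproterenol and 100% = isoproterenol alone without NPY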
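Material: HEK293 cells co-expressing NPY Y1 receptor and cyclic-nucleotide gated channel. Timing: compound incubation 1 h at room temperature, readout 45 min post-stimulation. Signal: fluorescence, membrane potential probe.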
NPY1 pot ag = NPY-Y1 receptor potentiators or agonists, primary screen, cell-based. Neuropeptide Y receptor type 1 (Homo sapiens), P25929. NPY-Y1 expressing cells, potentiator/agonist activation. activation, % at 3.6 µM. 220,000 tested, 0.37% active; in the data active = activation above about 33%, passing the limit was not always enough;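 also: cells stimulated with NPY at EC10 then isoproterenol at EC100; 0% = low agonist plus stimulus and 100% = saturating agonist plus stimulus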
NPY-Y2 antag = NPY-Y2 receptor antagonists, primary screen, cell-based | Neuropeptide Y receptor type 2 (Homo sapiens), P49146 | NPY-Y2 expressing cells, antagonist mode | inhibition, % at 2.7 µM | 140,000 tested, 0.99% active; in the data active = inhibition above about 17%;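 also: 0% = vehicle with agonist challenge and 100% = reference antagonist with challenge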
Rad51 HR inh = human RAD51 strand exchange inhibitors, primary screen, biochemical, fluorescence. DNA repair protein RAD51 homolog 1 (Homo sapiens), Q06609. hRad51 DNA strand exchange, fluorescence dequenching. inhibition, % at 10 µM. 200,000 tested, 0.085% active. AID 1385, 2008;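 active = inhibition above 40% at the single screening dose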;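 also: 0% = DMSO control wells and 100% = blanks with heterologous ssDNA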
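material = hRad51 filaments on single-stranded DNA | reagent = Donor/quencher-labelled 47-bp dsDNA substrate | compound = 10 µM final, single point | schedule = strand-exchange reaction 15 min at room temperature | measured by = fluorescein emission 520 nm, excitation 485 nm | read-out basis = % inhibition versus plate control and blank means | benchmarks = plate controls and plate blanks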
NPY-Y1 antag ct = NPY-Y1 receptor antagonists, selectivity check, counter-screen for NPY-Y2 antagonist project, cell-based | inhibition, % at 3.6 µM | shares compounds with NPY-Y2 antag | cell-based NPY-Y1 antagonism counterscreen | AID 1256, 2008 | 710 tested, 19% active; in the data active = inhibition above about 20%;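 also: cells challenged with NPY then isoproterenol with cAMP sensed through a CNG channel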
NPY-Y2 ant conf = NPY-Y2 receptor antagonists, retest of hits, confirmation, HEK293-CNG cells, membrane potential fluorescence, triplicate; AID 1257, 2008; HEK293 NPY-Y2 CNG channel; 710 tested, 32% active; inhibition, % at 2.8 µM; shares compounds with NPY-Y2 antag;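 active = mean inhibition of triplicate wells above the hit cutoff set in the primary screen, cut at about 17% in these data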;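 also: 0% = DMSO with NPY challenge and 100% = BIIE0246 high control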
* hit, by the source's call; . = no result shown.

SMILES	NPY2 pot ag	Measles CPE	NPY-Y1 antag	NPY1 pot ag	NPY-Y2 antag	Rad51 HR inh	others
Clc1ccc(-c2nnc3n2-c2ccccc2SC3)cc1	-35	.	.	-13	.	-5
CCCCNC(=S)N/N=C/c1ccc(C#N)cc1	3	.	-1	7	.	6
Cc1ccc(CSCCNC(=O)c2ccc(N(C)S(=O)(=O)c3ccccc3)cc2)cc1	-26	11	5	-36	18*	-2	NPY-Y1 antag ct=10;NPY-Y2 ant conf=15
O=C(C1CCC1)N1CCC(O)(c2cccc(F)c2)CC1	15	.	11	6	.	4
COc1ccc(S(=O)(=O)Nc2ccccc2C(F)(F)F)cc1	6	19	2	0	-2	-3
COc1ccc(C2Nc3ccccc3C(=O)N2Cc2ccco2)cc1CN1C(=O)c2ccccc2C1=O (centres undefined)	-9	15	-4	30	1	3
CC(C)Cn1c(N)c(C(=O)NCC2CCCO2)c2nc3ccccc3nc21 (centres undefined)	5	3	13	-16	20*	0	NPY-Y1 antag ct=16;NPY-Y2 ant conf=7
COc1ccc(Oc2ccc3c(C(F)(F)F)cc(C(F)(F)F)nc3n2)cc1	6	13	11	9	1	-4
Cc1cc(C(=O)CSc2nc3ccccc3c(=O)[nH]2)c(C)n1CC1CCCO1 (centres undefined)	8	.	0	-9	.	10
CC(=O)OCC1OC(Nc2cccc(C)c2)C(OC(C)=O)C(OC(C)=O)C1OC(C)=O (centres undefined)	3	9	1	-12	-1	.
CCOc1ccc(Cc2c(Cl)nc(SC)nc2N(C)C)cc1	-24	4	12	-45	50*	-13	NPY-Y1 antag ct=63*;NPY-Y2 ant conf=50*
CC(C)c1ccc(NC(=O)c2snc3ccc(Cl)cc23)cc1	-4	15	6	-3	26*	.	NPY-Y1 antag ct=9;NPY-Y2 ant conf=10
Cc1cc(-c2ccc(Cl)cc2Cl)c(C#N)c(=O)[nH]1	20	.	.	10	.	.
COc1ccc(OC)c(-c2cc(C(=O)N3CCCc4ccccc43)no2)c1	-31	7	19	-33	17*	0	NPY-Y1 antag ct=10;NPY-Y2 ant conf=5
COc1ccc([N+](=O)[O-])cc1NC(=O)CCCOc1ccccc1	12	3	3	-4	13	8
COc1ccc(/C=N/NC(=O)c2cccc(OC(F)(F)C(F)F)c2)cc1O	-12	10	-1	-25	17*	0	NPY-Y1 antag ct=3;NPY-Y2 ant conf=2
CC1(C)CC(=O)c2cnc(NC(=O)CSc3nc4ccccc4o3)nc2C1	14	17*	3	-6	1	3
COc1ccc(/C=C/C(O)=C2/C(=O)N(C)C3(C)CC2c2ccccc2O3)cc1 (centres undefined)	2	7	11	-30	21*	-4	NPY-Y1 antag ct=16;NPY-Y2 ant conf=11
Cc1ccc(/C=C/C(=O)N2CCc3ccccc3C2)cc1	-20	20	17	-11	24*	.	NPY-Y1 antag ct=12;NPY-Y2 ant conf=13
CSc1nnc2c3cc(C)ccc3n(Cc3ccccc3)c2n1	5	3	5	-15	28*	.	NPY-Y1 antag ct=23*;NPY-Y2 ant conf=42*
CCOC(=O)c1c(C)n(C)c2ccc(OC)c(NC(=O)CCN3CCSCC3)c12	9	37*	4	4	-2	6
COc1cc(/C=N/NC(=O)Cc2ccccc2)ccc1Oc1ccc([N+](=O)[O-])cc1[N+](=O)[O-]	-4	43*	3	6	0	16
CC(C)OC(=O)c1ccc(NC(=O)Cn2c(-c3nonc3N)nc3ccccc32)cc1	-15	14	20	-44	18*	-5	NPY-Y1 antag ct=11;NPY-Y2 ant conf=12
Cc1[nH]c2ccccc2c1/C=N/NC(=O)C1CC1(c1ccccc1)c1ccccc1 (centres undefined)	24	7	-5	38	-4	-7
N#Cc1c(NC(=S)NC(=O)c2ccccc2)sc2c1CCCC2	8	9	-5	-10	1	1
SMILES	NPY2 pot ag	Measles CPE	NPY-Y1 antag	NPY1 pot ag	NPY-Y2 antag	Rad51 HR inh	others
COc1ccc(CNC(=O)C(NC(C)=O)C(=O)Nc2ccc(OC)cc2)cc1 (centres undefined)	2	4	5	16	21*	.	NPY-Y1 antag ct=0;NPY-Y2 ant conf=-1
COc1ccc(N2CCN(Cc3nc4c(c(=O)n(C)c(=O)n4C)n3Cc3cccc(C)c3)CC2)cc1	2	11	-1	2	24*	.	NPY-Y1 antag ct=3;NPY-Y2 ant conf=3
CC1CCCC(NC(=O)COC(=O)CSc2ccc3ccccc3c2)C1C (centres undefined)	-18	10	17	-44	19*	3	NPY-Y1 antag ct=28*;NPY-Y2 ant conf=22*
Cc1ccsc1C(=O)N1CCCC(C(=O)c2cc(F)ccc2F)C1 (centres undefined)	-9	.	3	1	.	.
COc1ccc2sc(N3C(=O)CC(Cc4cccc(C)c4)C3=O)nc2c1 (centres undefined)	-27	6	11	-25	27*	-6	NPY-Y1 antag ct=12;NPY-Y2 ant conf=9
CC(COc1cccc2ccccc12)CN1CCN(C)CC1 (centres undefined)	1	3	0	-1	17*	-4	NPY-Y1 antag ct=7;NPY-Y2 ant conf=7
CCc1ccccc1NC(=S)/N=C(\N)Nc1nc(C)c2cc(C)ccc2n1	-13	2	10	3	5	-4
C=CCNCc1cccn1-c1sc2c(c1C#N)CCCC2	4	3	9	8	18*	2	NPY-Y1 antag ct=8;NPY-Y2 ant conf=11
Cc1c(C(=O)OCC(=O)NCC2CCCO2)cccc1[N+](=O)[O-] (centres undefined)	-5	.	-2	1	.	1
COc1ccc(C2C(C(=O)O)CCC(=O)N2c2ccc(C)cc2)cc1OC (centres undefined)	-7	.	.	-2	.	31
Cc1cc2c(c(Sc3ccccc3)n1)C(=O)OC2	5	10	0	13	22*	2	NPY-Y1 antag ct=-2;NPY-Y2 ant conf=0
O=C(NS(=O)(=O)c1ccc(NC(=O)C2CCCO2)cc1)c1ccccc1 (centres undefined)	0	2	-1	-2	-1	-1
O=C(NNC(=O)c1cc([N+](=O)[O-])ccc1Cl)c1cccs1	6	22	1	-23	1	-5
CCS(=O)(=O)N1Cc2ccccc2CC1C(=O)NC(C)C12CC3CC(CC(C3)C1)C2 (centres undefined)	-13	2	10	-7	19*	0	NPY-Y1 antag ct=5;NPY-Y2 ant conf=9
Cc1sc2c(c1C)c(=O)n(-c1ccc(Cl)cc1)c(=O)n2Cc1cc(=O)n2ccccc2n1	-1	5	2	14	1	0
CCO[C@@H]1OC(C(N)=O)=C[C@H](c2coc3ccccc3c2=O)[C@H]1CCCO	.	.	.	.	.	3
CC(C)(C)C(=O)NCCc1nc(-c2ccccc2)no1	.	.	.	.	.	-4

Bioassay records: PubChem BioAssay, several laboratories
